# The list is not random: actives were taken first. Their share in the collection is about 2.2%.
# GSTO1 inh: counter-screen for RBBP9 inhibitors: inhibitors of human GSTO1; P78417; recombinant GSTO1, activity-based probe fluorescence polarization; inhibition, % at 5.96 µM; actives 1.1% (n = 300,000); AID 1974;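 active = inhibition above the campaign mean inhibition plus 3 SD, cut at about 35% in these data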;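 also: 0% = GSTO1-1 with DMSO and 100% = wells lacking GSTO1-1 enzyme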
# UBC13 inh: human UBC13 polyubiquitination inhibition | UBC13 polyubiquitin chain formation, TR-FRET | inhibition, % at 20 µM | actives 0.47% (n = 330,000) | AID 485273; in the data active = inhibition above about 45%, passing the limit was not always enough
# SUMO HTRF inh: inhibitors of human SUMOylation (UBC9). inhibition, % at 35 µM. P63279. HTRF SUMOylation assay, SAE1/SAE2 + UBC9, in vitro. AID 2006. actives 0.36% (n = 290,000); in the data active = inhibition above about 50%, passing the limit was not always enough
# PAD4 inh: blocks human protein arginine deiminase 4. inhibition, % at 6.36 µM. actives 0.41% (n = 330,000). recombinant PAD4, RCA probe fluorescence polarization. AID 485272;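 active = percent inhibition above a cutoff equal to the mean of all tested compounds plus 3 SD, cut at about 15% in these data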;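 also: 0% = PAD4 with RCA probe and DMSO and 100% = probe without PAD4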
# Target sequence (Q9UM07 whole entry, looked up): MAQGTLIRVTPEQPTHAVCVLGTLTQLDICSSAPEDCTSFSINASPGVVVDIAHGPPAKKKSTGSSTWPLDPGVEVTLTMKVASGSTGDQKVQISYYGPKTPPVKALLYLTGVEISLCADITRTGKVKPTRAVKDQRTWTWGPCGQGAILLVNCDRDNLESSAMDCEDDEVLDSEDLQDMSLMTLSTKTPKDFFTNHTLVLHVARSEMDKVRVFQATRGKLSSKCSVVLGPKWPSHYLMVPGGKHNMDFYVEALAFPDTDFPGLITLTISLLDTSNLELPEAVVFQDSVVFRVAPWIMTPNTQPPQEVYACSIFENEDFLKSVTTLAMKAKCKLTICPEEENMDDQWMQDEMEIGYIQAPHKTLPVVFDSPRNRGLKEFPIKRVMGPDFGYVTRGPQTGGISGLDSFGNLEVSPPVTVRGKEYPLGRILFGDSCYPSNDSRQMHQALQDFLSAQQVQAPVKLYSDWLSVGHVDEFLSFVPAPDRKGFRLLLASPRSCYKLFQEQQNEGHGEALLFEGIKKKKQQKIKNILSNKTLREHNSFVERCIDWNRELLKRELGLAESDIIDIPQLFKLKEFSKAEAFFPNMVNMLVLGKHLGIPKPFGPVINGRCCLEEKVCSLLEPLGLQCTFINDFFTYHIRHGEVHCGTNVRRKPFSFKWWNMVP
# Rin1-Abl PPI inh: inhibitors of human Rin1-Abl protein interaction; P00519+Q13671; TR-FRET Rin1/Abl binding, biochemical; inhibition, % at 7.35 µM; actives 0.4% (n = 360,000); in the data active = inhibition above about 5%, passing the limit was not always enough
# Apaf1 inhib: human Apaf-1 inhibition; O14727; reconstituted apoptosome caspase-3 activity, DEVD-Rh110 fluorescence; inhibition, % at 20 µM; actives 0.71% (n = 330,000); active = inhibition of at least 40% at 20 µM;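 also: plate controls were DMSO wells for no effect and DEVD-CHO caspase inhibitor wells for full effect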
#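 System – cell-free apoptosome with Apaf-1, procaspase-3 and caspase-9 · Buffer or medium – pH 7.5 Hepes buffer with CHAPS, BSA, DTT · Also added – cytochrome c with DEVD-Rh110 · Times – 30 min compound preincubation, 50 min activation, room temperature · Technique – Rh110 fluorescence intensity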
# * hit, by the source's call; i = inactive; u = inconclusive; x = no result shown.
SMILES,GSTO1 inh,UBC13 inh,SUMO HTRF inh,PAD4 inh,Rin1-Abl PPI inh,Apaf1 inhib
CC1=C(C(=O)N(C(C)C)C(C)C)CC(CC(=O)NC2CC2)C(=O)N1Cc1ccc(F)cc1 (centres undefined),x,x,x,x,-0.1,x
C#CCOCCOCCOCCNc1nc(N2CCN(C(=O)CCCCCCCCCCNC(=O)[C@H](CCCCN)n3cc(CCO)nn3)CC2)nc(N2CCN(C(=O)CCCCCCCCCCNC(=O)[C@H](CCCCN)n3cc(C[C@@H](C)CC)nn3)CC2)n1,3.5,129.8*,x,-8.3,x,67.9*
Cc1cc(=O)n2[nH]c(-c3ccsc3-n3c(C)ccc3C)cc2n1,30.7,11.7,64.8*,-4.1,2.8,4.9
Cn1c(CCN2CCN(c3ccccn3)CC2)nc2cc(NS(=O)(=O)c3ccccc3)ccc21,4.3,-6.1,-6.0,-2.4,1.6,10.6
c1cc2c3c(cccc3c1)C(N1CCCCC1)=N2,3.5,-46.0,37.3,-2.2,-7.2,90.9*
COc1cccc(-c2cc(CNC(=O)[C@H]3O[C@@H](n4ccc(N)nc4=O)[C@H](O)[C@@H]3O)no2)c1,x,x,x,x,2.3,x
O=c1oc2c(O)c(O)cc3c(=O)oc4c(O)c(O)cc1c4c23,70.4*,x,u,-4.0,60.5*,x
CCN1CC=C2C(C#N)=C(N)C(C#N)(C#N)C(CCc3ccccc3)C2C1 (centres undefined),0.9,-12.6,31.4,20.0*,-1.3,8.4
CCCN1CCN(C(=O)c2cc3c(s2)-c2ccccc2OC3)CC1,7.5,61.4*,48.9,4.4,-0.8,14.2
COc1ccc(/C=N/n2c(C)nc3c([nH]c4ccccc43)c2=O)cc1CN1CCCC(C)(C)C1,6.8,-7.7,6.8,-0.3,-0.7,14.4
Nn1c(SCc2ccccc2F)nnc1-c1ccccn1,1.9,-1.4,9.0,3.4,2.5,6.6
O=C(c1cc2ccccc2oc1=O)N(c1ccccc1)C1C=CS(=O)(=O)C1 (centres undefined),-1.8,1.9,6.9,-3.3,3.2,-9.8
Cc1ccc(S(=O)(=O)N2CCOCC2)cc1C(=O)NCc1ccccn1,x,4.8,x,-0.3,0.9,-5.3
O=C(COC(=O)C1CC1)NCCc1ccccc1,x,5.0,x,3.5,4.0,-2.5
CSc1nnc(-c2ccco2)c(-c2ccco2)n1,36.2*,-12.3,x,-2.2,1.1,20.1
CCN(CC(=O)Nc1ccc2c(c1)OCCO2)C(=O)c1cccc(OCC(C)C)c1,1.8,6.0,17.6,4.5,5.3,4.1
O=C(NC1CCCC1)C(c1ccc(F)cc1)N(Cc1ccccc1Cl)C(=O)CCl (centres undefined),72.1*,-11.4,-2.0,-0.6,1.6,0.1
O=C(O)c1ccccc1-c1ccccc1C(=O)Nc1ccc(F)cc1,-0.1,1.9,3.0,0.7,4.3,-11.7
CSCC[C@H](NC(=O)N1CCn2c1nc1ccccc12)C(=O)N1CCCCC1,-2.5,4.3,0.1,2.6,-0.4,2.0
COc1ccccc1CNS(=O)(=O)c1ccc(-c2cc(C)no2)cc1,6.2,5.0,16.1,1.1,0.4,44.5*
O=C(O)c1cccc(C(=O)O)n1,x,-23.7,-14.6,x,x,-1.7
CC(OC(=O)c1ccc(Cl)nc1)C(=O)NC1(C#N)CCCCC1 (centres undefined),15.2,1.7,x,-10.3,5.4,10.9
C[C@@H]1CN([C@H](C)CO)C(=O)CCCn2nncc2CO[C@@H]1CN(C)S(=O)(=O)c1ccccc1,x,x,x,x,0.8,x
O=C(Cc1ccccc1)NCCc1cnc[nH]1,-2.1,3.0,-5.3,-4.3,0.1,-2.9
CC(C)C(=O)NC(c1ccc(Cl)cc1Cl)c1ccc2cccnc2c1O (centres undefined),-11.1,2.8,76.6*,2.4,2.9,4.3
SMILES,GSTO1 inh,UBC13 inh,SUMO HTRF inh,PAD4 inh,Rin1-Abl PPI inh,Apaf1 inhib
C[C@H]1CN([C@@H](C)CO)C(=O)CCCn2nncc2CO[C@H]1CN(C)S(=O)(=O)c1ccc(F)cc1,x,x,x,x,-3.1,x
Cc1cc(C)c(S(=O)(=O)Nc2ccc(O)cc2)cc1C,6.9,-2.6,13.6,-0.1,-0.2,3.0
CCNc1ccc(Br)cc(C(=O)/C=C/c2ccc3c(c2)OCO3)c1=O,53.2*,-24.4,21.8,6.5,3.4,33.0
COc1ccc(-c2cc(C(F)(F)F)n3ncc(C(=O)NCc4ccco4)c3n2)cc1,-17.2,-5.6,63.7*,-0.5,-3.9,11.9
Oc1cc(-n2cccn2)c(O)cc1-n1cccn1,70.3*,x,0.1,-13.3,2.1,x
O=C(Cn1cnc2ccccc2c1=O)Nc1nc2ccccc2s1,-3.1,-0.1,17.6,-1.6,2.7,2.1
CCNc1ccc(Br)cc(C(=O)/C=C/c2c(Cl)cccc2Cl)c1=O,36.7*,-26.3,15.1,-7.2,1.8,32.9
O=[N+]([O-])c1cc(/C=N\Nc2nc(-c3ccccc3)cs2)ccc1O,63.0*,-47.3,30.3,-1.4,1.1,12.6
COC1=C(N)C(=O)c2nc(-c3nc(C(=O)O)c(C)c(-c4ccc(OC)c(OC)c4O)c3N)ccc2C1=O,x,-309.4,-2.8,x,x,84.2*
CCc1ccc(OCC(=O)NNC(=S)NC(=O)C2CC2)c(Br)c1,x,72.5*,-62.1,x,1.6,-8.0
Cc1ccc[n+](CC(=O)Nc2cccc([N+](=O)[O-])c2)c1,2.4,-6.6,-16.6,2.1,-1.2,-16.8
N#Cc1cc2c(=O)n3ccccc3nc2n(Cc2ccco2)c1=NC(=O)c1ccco1,15.8,-1.4,51.9*,-0.9,-0.8,1.2
Cc1[nH][nH]c(=O)c1C(c1ccc(-c2ccc(Cl)cc2Cl)o1)c1c(C)[nH][nH]c1=O,x,x,90.8*,x,x,x
COC(=O)c1c(NC(=O)c2cccnc2)sc(C(=O)N(C)C)c1C,5.1,-9.3,19.4,2.4,-1.3,-8.7
Cc1ccc(C(=O)O)cc1-n1c(=O)n(Cc2ccccc2)c(=O)c2[nH]cnc21,-2.9,5.8,7.3,-9.1,-0.1,0.4
COc1ccc(-n2sc3ccccc3c2=O)cc1,x,x,x,x,-1.7,x
O=C(c1ccccc1)c1cccc[n+]1[O-],2.4,-1.0,-1.3,-4.0,0.4,-3.2
COc1cccc(OCc2ccc(Cn3nc(NC(=O)NCCc4ccc(OC)c(OC)c4)c4ccccc43)cc2)c1,x,x,x,x,-1.1,x
CC(C)N(CC(=O)Nc1ccc(Cl)cc1C(F)(F)F)C(=O)CCl,66.2*,4.8,-0.5,-0.1,1.5,-11.7
Cn1c(SCc2ccccc2)nnc1-c1ccc(O)cc1,-5.8,8.1,8.9,-0.6,-2.7,-14.6
C[C@@H]1CN([C@H](C)CO)C(=O)CCCn2cc(nn2)CO[C@H]1CN(C)S(=O)(=O)c1ccccc1,x,x,x,x,-1.1,x
O=C(COC(=O)c1ccccc1Sc1ccc(C(F)(F)F)cc1[N+](=O)[O-])NC(=O)NC1CCCC1,2.6,-8.9,-21.1,6.6,0.2,40.4*
COC(=O)/C(=C(/F)Sc1cc(C)c(O)c(C)c1)C(F)(F)F,7.9,8.4,-8.6,15.8*,-1.8,9.5
O=C(/C=C/c1ccncc1)c1ccc(NC(=O)c2ccccc2F)cc1,-37.8,x,70.2*,-2.3,-1.4,x

# Screens (PubChem BioAssay)
